What was measured:
[1] = Inhibition of trypsin after 30 mins preincubated for 5 mins before addition of substrate
Method in brief: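 Trypsin enzyme solution at 1 mg/mL in 50 mM Tris-HCl/100 mM NaCl/1 mM CaCl₂. Substrate solution was 2 mM N-benzoyl-D,L-arginine-p-nitroanilide in buffer. Test sample in ethanol was diluted with buffer and preincubated with enzyme in buffer for 5 min at 37 °C before substrate addition. Color was read at 405 nm immediately and after 30 min at 37 °C.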

[2] = Inhibition of Chymotrypsin after 30 mins preincubated for 5 mins before addition of substrate
Method in brief: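 Chymotrypsin enzyme solution at 1 mg/mL in 50 mM Tris-HCl/100 mM NaCl/1 mM CaCl₂/1 mM HCl. Substrate solution was 2 mM […] in the same buffer. Samples were dissolved in ethanol and diluted in buffer. Enzyme, sample and buffer were preincubated 5 min at 37 °C, then substrate was added. Absorbance at 405 nm was read at once and after 30 min at 37 °C.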

Structure (SMILES) | IC50 [1] [nM] | IC50 [2] [nM]
CC[C@H](C)[C@@H]1NC(=O)[C@H](Cc2ccc(O)cc2)N(C)C(=O)[C@H]([C@@H](C)CC)N2C(=O)[C@H](CC[C@H]2O)NC(=O)[C@H](CCCNC(=N)N)NC(=O)[C@@H](NC(=O)[C@@H](COS(=O)(=O)O)OS(=O)(=O)O)[C@@H](C)OC1=O | 2200 | > 100000
CC[C@H](C)[C@H]1C(=O)N(C)[C@@H](Cc2ccc(OC)c(Cl)c2)C(=O)N[C@@H](C(C)C)C(=O)O[C@H](C)[C@H](NC(=O)[C@H](O)CO)C(=O)N[C@@H](CCCNC(=N)N)C(=O)N[C@H]2CC[C@@H](O)N1C2=O | 3500 | 19600
CC[C@H](C)[C@@H]1NC(=O)[C@H](Cc2ccc(OC)c(Cl)c2)N(C)C(=O)[C@H]([C@@H](C)CC)N2C(=O)[C@H](CC[C@H]2O)NC(=O)[C@H](CCCNC(=N)N)NC(=O)[C@@H](NC(=O)[C@@H](COS(=O)(=O)O)OS(=O)(=O)O)[C@@H](C)OC1=O | 1700 | > 100000

Stronger by IC50 [1], values ahead:

IC50 [1] [nM] | IC50 [2] [nM] | Structure (SMILES)
1100 | 2800 | CC[C@H](C)[C@H]1C(=O)N(C)[C@@H](Cc2ccc(OC)c(Cl)c2)C(=O)N[C@@H](C(C)C)C(=O)O[C@H](C)[C@H](NC(=O)[C@H](O)CO)C(=O)N[C@@H](CCCNC(=N)N)C(=O)N[C@H]2CC[C@@H](OC)N1C2=O
1200 | > 100000 | CC[C@H](C)[C@H]1C(=O)N(C)[C@@H](Cc2ccc(O)c(Cl)c2)C(=O)N[C@@H](C(C)C)C(=O)O[C@H](C)[C@H](NC(=O)[C@@H](COS(=O)(=O)O)OS(=O)(=O)O)C(=O)N[C@@H](CCCNC(=N)N)C(=O)N[C@H]2CC[C@@H](O)N1C2=O
700 | 18200 | CC[C@H](C)[C@@H]1NC(=O)[C@H](Cc2ccc(OC)c(Cl)c2)N(C)C(=O)[C@H]([C@@H](C)CC)N2C(=O)[C@H](CC[C@H]2O)NC(=O)[C@H](CCCNC(=N)N)NC(=O)[C@@H](NC(=O)[C@H](O)COS(=O)(=O)O)[C@@H](C)OC1=O

Source: ChEMBL document CHEMBL1154207, “Protease inhibitors from a water bloom of the cyanobacterium Microcystis aeruginosa” (J Nat Prod, 2009)
